Data as given in ChEMBL document CHEMBL5236607, “Membrane-Active Cyclic Amphiphilic Peptides: Broad-Spectrum Antibacterial Activity Alone and in Combination with Antibiotics” (J Med Chem, 2022).
Peptide text beside a SMILES is read from it.

What was measured:
Staphylococcus aureus [1] = experiment: Synergistic antibacterial activity against methicillin resistant Staphylococcus aureus ATCC BAA-1556 incubated for 24 hrs in presence of clindamycin by checkerboard assay; assay type: functional
Summary of the method: (§1)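 Checkerboard assay. Inoculum from an LB overnight culture at 0.5 McFarland, diluted 1/150 in MH media. […] Incubated 37 °C for 24 h. FICI = MIC combination/MIC alone summed over both agents. Triplicate.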

Escherichia coli [2] = experiment: Synergistic antibacterial activity against Escherichia coli ATCC 25922 assessed as fractional inhibitory concentration incubated for 24 hrs in presence of tetracycline by checkerboard assay; assay type: functional
Summary of the method: (§2)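 Checkerboard assay in MH broth. Inoculum from an LB overnight culture set to 0.5 McFarland and diluted 1/150. […] Each agent was also titrated alone. Incubation 24 h at 37 °C. FIC = combination MIC/individual MIC; FICI = sum of the FICs. Triplicate.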

Escherichia coli [3] = experiment: Synergistic antibacterial activity against Escherichia coli ATCC 25922 fractional inhibitory concentration incubated for 24 hrs in presence of kanamycin by checkerboard assay; assay type: functional; summary of the method: as §2
Klebsiella pneumoniae [4] = experiment: Synergistic antibacterial activity against Klebsiella pneumoniae ATCC BAA-1705 fractional inhibitory concentration index incubated for 24 hrs in presence of clindamycin by checkerboard assay; assay type: functional; summary of the method: as §2
Pseudomonas aeruginosa [5] = experiment: Synergistic antibacterial activity against Pseudomonas aeruginosa ATCC […] assessed as fractional inhibitory concentration incubated for 24 hrs in presence of tetracycline by checkerboard assay; assay type: functional
Klebsiella pneumoniae [6] = experiment: Synergistic antibacterial activity against Klebsiella pneumoniae ATCC BAA-1705 fractional inhibitory concentration index incubated for 24 hrs in presence of Ciprofloxacin by checkerboard assay; assay type: functional; summary of the method: as §2
Escherichia coli [7] = experiment: Synergistic antibacterial activity against Escherichia coli ATCC 25922 fractional inhibitory concentration incubated for 24 hrs in presence of vancomycin by checkerboard assay; assay type: functional; summary of the method: as §2
Pseudomonas aeruginosa [8] = experiment: Synergistic antibacterial activity against Pseudomonas aeruginosa ATCC […] fractional inhibitory concentration incubated for 24 hrs in presence of meropenem by checkerboard assay; assay type: functional
Staphylococcus aureus [9] = experiment: Synergistic antibacterial activity against methicillin resistant Staphylococcus aureus ATCC BAA-1556 fractional inhibitory concentration incubated for 24 hrs in presence of vancomycin by checkerboard assay; assay type: functional; summary of the method: as §1
Pseudomonas aeruginosa [10] = experiment: Synergistic antibacterial activity against Pseudomonas aeruginosa ATCC […] fractional inhibitory concentration index incubated for 24 hrs in presence of vancomycin by checkerboard assay; assay type: functional
Escherichia coli [11] = experiment: Synergistic antibacterial activity against Escherichia coli ATCC 25922 fractional inhibitory concentration incubated for 24 hrs in presence of polymyxin B by checkerboard assay; assay type: functional; summary of the method: as §2
Klebsiella pneumoniae [12] = experiment: Synergistic antibacterial activity against Klebsiella pneumoniae ATCC BAA-1705 assessed as fractional inhibitory concentration incubated for 24 hrs in presence of tobramycin by checkerboard assay; assay type: functional; summary of the method: as §2
Escherichia coli [13] = experiment: Synergistic antibacterial activity against Escherichia coli ATCC 25922 fractional inhibitory concentration index incubated for 24 hrs in presence of levofloxacin by checkerboard assay; assay type: functional; summary of the method: as §2
Pseudomonas aeruginosa [14] = experiment: Synergistic antibacterial activity against Pseudomonas aeruginosa ATCC […] fractional inhibitory concentration index incubated for 24 hrs in presence of levofloxacin by checkerboard assay; assay type: functional
Klebsiella pneumoniae [15] = experiment: Synergistic antibacterial activity against Klebsiella pneumoniae ATCC BAA-1705 assessed as fractional inhibitory concentration index incubated for 24 hrs in presence of tetracycline by checkerboard assay; assay type: functional; summary of the method: as §2
Pseudomonas aeruginosa [16] = experiment: Synergistic antibacterial activity against Pseudomonas aeruginosa ATCC […] assessed as fractional inhibitory concentration incubated for 24 hrs in presence of clindamycin by checkerboard assay; assay type: functional
Klebsiella pneumoniae [17] = experiment: Synergistic antibacterial activity against Klebsiella pneumoniae ATCC BAA-1705 fractional inhibitory concentration incubated for 24 hrs in presence of polymyxin B by checkerboard assay; assay type: functional; summary of the method: as §2
Pseudomonas aeruginosa [18] = experiment: Synergistic antibacterial activity against Pseudomonas aeruginosa ATCC […] fractional inhibitory concentration incubated for 24 hrs in presence of Ciprofloxacin by checkerboard assay; assay type: functional
Pseudomonas aeruginosa [19] = experiment: Synergistic antibacterial activity against Pseudomonas aeruginosa ATCC […] assessed as fractional inhibitory concentration index incubated for 24 hrs in presence of clindamycin by checkerboard assay; assay type: functional; summary of the method: as §1
Pseudomonas aeruginosa [20] = experiment: Synergistic antibacterial activity against Pseudomonas aeruginosa ATCC […] fractional inhibitory concentration index incubated for 24 hrs in presence of metronidazole by checkerboard assay; assay type: functional
Pseudomonas aeruginosa [21] = experiment: Synergistic antibacterial activity against Pseudomonas aeruginosa ATCC […] fractional inhibitory concentration index incubated for 24 hrs in presence of Ciprofloxacin by checkerboard assay; assay type: functional
Klebsiella pneumoniae [22] = experiment: Synergistic antibacterial activity against Klebsiella pneumoniae ATCC BAA-1705 fractional inhibitory concentration incubated for 24 hrs in presence of metronidazole by checkerboard assay; assay type: functional; summary of the method: as §1
Klebsiella pneumoniae [23] = experiment: Synergistic antibacterial activity against Klebsiella pneumoniae ATCC BAA-1705 incubated for 24 hrs in presence of polymyxin B by checkerboard assay; assay type: functional
Klebsiella pneumoniae [24] = experiment: Synergistic antibacterial activity against Klebsiella pneumoniae ATCC BAA-1705 assessed as fractional inhibitory concentration incubated for 24 hrs in presence of tetracycline by checkerboard assay; assay type: functional; summary of the method: as §2
Escherichia coli [25] = experiment: Synergistic antibacterial activity against Escherichia coli ATCC 25922 assessed as fractional inhibitory concentration index incubated for 24 hrs in presence of clindamycin by checkerboard assay; assay type: functional; summary of the method: as §2
[26] = Therapeutic index, ratio of HC50 for human RBC to MIC for methicillin resistant Staphylococcus aureus ATCC BAA-1556
Summary of the method: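 Human RBCs washed in PBS pH 7.4 and mixed 1:1 with two-fold peptide dilutions (4% v/v suspension), 2 h at 37 °C. Hemoglobin in supernatant read at 567 nm against PBS (0%) and 1% Triton X-100 (100%). HC50 is the concentration giving 50% hemolysis. Index is HC50 divided by MIC against MRSA.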

Klebsiella pneumoniae [27] = experiment: Synergistic antibacterial activity against Klebsiella pneumoniae ATCC BAA-1705 fractional inhibitory concentration incubated for 24 hrs in presence of vancomycin by checkerboard assay; assay type: functional; summary of the method: as §2
Escherichia coli [28] = experiment: Synergistic antibacterial activity against Escherichia coli ATCC 25922 fractional inhibitory concentration incubated for 24 hrs in presence of levofloxacin by checkerboard assay; assay type: functional; summary of the method: as §2
Pseudomonas aeruginosa [29] = experiment: Synergistic antibacterial activity against Pseudomonas aeruginosa ATCC […] fractional inhibitory concentration incubated for 24 hrs in presence of levofloxacin by checkerboard assay; assay type: functional
Pseudomonas aeruginosa [30] = experiment: Synergistic antibacterial activity against Pseudomonas aeruginosa ATCC […] fractional inhibitory concentration index incubated for 24 hrs in presence of daptomycin by checkerboard assay; assay type: functional
Pseudomonas aeruginosa [31] = experiment: Synergistic antibacterial activity against Pseudomonas aeruginosa ATCC […] fractional inhibitory concentration index incubated for 24 hrs in presence of kanamycin by checkerboard assay; assay type: functional
Escherichia coli [32] = experiment: Synergistic antibacterial activity against Escherichia coli ATCC 25922 incubated for 24 hrs in presence of tetracycline by checkerboard assay; assay type: functional; summary of the method: as §2
Escherichia coli [33] = experiment: Synergistic antibacterial activity against Escherichia coli ATCC 25922 fractional inhibitory concentration index incubated for 24 hrs in presence of kanamycin by checkerboard assay; assay type: functional; summary of the method: as §2
Staphylococcus aureus [34] = experiment: Synergistic antibacterial activity against methicillin resistant Staphylococcus aureus ATCC BAA-1556 fractional inhibitory concentration index incubated for 24 hrs in presence of vancomycin by checkerboard assay; assay type: functional; summary of the method: as §1
Klebsiella pneumoniae [35] = experiment: Synergistic antibacterial activity against Klebsiella pneumoniae ATCC BAA-1705 fractional inhibitory concentration index incubated for 24 hrs in presence of polymyxin B by checkerboard assay; assay type: functional
Klebsiella pneumoniae [36] = experiment: Synergistic antibacterial activity against Klebsiella pneumoniae ATCC BAA-1705 fractional inhibitory concentration incubated for 24 hrs in presence of levofloxacin by checkerboard assay; assay type: functional; summary of the method: as §2

Structure (SMILES)	MIC (Staphylococcus aureus [1])	FIC (Escherichia coli [2])	FIC (Escherichia coli [3])	fractional inhibitory concentration index (FICI) (Klebsiella pneumoniae [4])	FIC (Pseudomonas aeruginosa [5])	fractional inhibitory concentration index (FICI) (Klebsiella pneumoniae [6])	FIC (Escherichia coli [7])	FIC (Pseudomonas aeruginosa [8])	FIC (Staphylococcus aureus [9])	fractional inhibitory concentration index (FICI) (Pseudomonas aeruginosa [10])	FIC (Escherichia coli [11])	FIC (Klebsiella pneumoniae [12])	fractional inhibitory concentration index (FICI) (Escherichia coli [13])	fractional inhibitory concentration index (FICI) (Pseudomonas aeruginosa [14])	fractional inhibitory concentration index (FICI) (Klebsiella pneumoniae [15])	FIC (Pseudomonas aeruginosa [16])	FIC (Klebsiella pneumoniae [17])	FIC (Pseudomonas aeruginosa [18])	fractional inhibitory concentration index (FICI) (Pseudomonas aeruginosa [19])	fractional inhibitory concentration index (FICI) (Pseudomonas aeruginosa [20])	other results
N=C(N)NCCC[C@@H]1NC(=O)[C@H](CCCNC(=N)N)NC(=O)[C@H](CCCNC(=N)N)NC(=O)[C@H](Cc2c[nH]c3ccccc23)NC(=O)[C@H](Cc2c[nH]c3ccccc23)NC(=O)[C@H](Cc2c[nH]c3ccccc23)NC(=O)[C@H](Cc2c[nH]c3ccccc23)NC(=O)[C@H](CCCNC(=N)N)NC(=O)[C@H](CCCNC(=N)N)NC1=O	0.0312 µg/mL	0.125	0.25	0.254	0.125	0.313	0.0313	0.125	0.5	0.313	0.125	0.125	0.375	0.375	0.375	0.016	0.125	0.25	0.266	0.5	fractional inhibitory concentration index (FICI) (Pseudomonas aeruginosa [21]): 0.5; FIC (Klebsiella pneumoniae [22]): 0.0313; MIC (Klebsiella pneumoniae [23]): 0.125 µg/mL; FIC (Klebsiella pneumoniae [24]): 0.125; fractional inhibitory concentration index (FICI) (Escherichia coli [25]): 0.313; TI [26]: 85; FIC (Klebsiella pneumoniae [27]): 0.0625; FIC (Escherichia coli [28]): 0.125; FIC (Pseudomonas aeruginosa [29]): 0.125; fractional inhibitory concentration index (FICI) (Pseudomonas aeruginosa [30]): 0.313; fractional inhibitory concentration index (FICI) (Pseudomonas aeruginosa [31]): 0.281; MIC (Escherichia coli [32]): 1 µg/mL; fractional inhibitory concentration index (FICI) (Escherichia coli [33]): 0.5; fractional inhibitory concentration index (FICI) (Staphylococcus aureus [34]): 0.75; fractional inhibitory concentration index (FICI) (Klebsiella pneumoniae [35]): 0.375; FIC (Klebsiella pneumoniae [36]): 0.125
N=C(N)NCCC[C@@H]1NC(=O)[C@H](CCCNC(=N)N)NC(=O)[C@H](CCCNC(=N)N)NC(=O)[C@H](CCCNC(=N)N)NC(=O)[C@H](Cc2c[nH]c3ccccc23)NC(=O)[C@H](Cc2c[nH]c3ccccc23)NC(=O)[C@H](Cc2c[nH]c3ccccc23)NC(=O)[C@H](Cc2c[nH]c3ccccc23)NC(=O)[C@H](CCCNC(=N)N)NC(=O)[C@H](CCCNC(=N)N)NC1=O (cyclo(RRRRRRWWWW))	0.031 µg/mL	0.063	0.125	0.266	0.25	0.313	0.063	0.25	0.25	0.531	0.063	0.25	0.375	0.375	0.375	0.016	0.031	0.25	0.516	0.375	fractional inhibitory concentration index (FICI) (Pseudomonas aeruginosa [21]): 0.5; FIC (Klebsiella pneumoniae [22]): 0.063; MIC (Klebsiella pneumoniae [23]): 0.031 µg/mL; FIC (Klebsiella pneumoniae [24]): 0.125; fractional inhibitory concentration index (FICI) (Escherichia coli [25]): 0.313; TI [26]: 33.1; FIC (Klebsiella pneumoniae [27]): 0.0625; FIC (Escherichia coli [28]): 0.125; FIC (Pseudomonas aeruginosa [29]): 0.125; fractional inhibitory concentration index (FICI) (Pseudomonas aeruginosa [30]): 0.516; fractional inhibitory concentration index (FICI) (Pseudomonas aeruginosa [31]): 0.266; MIC (Escherichia coli [32]): 0.5 µg/mL; fractional inhibitory concentration index (FICI) (Escherichia coli [33]): 0.375; fractional inhibitory concentration index (FICI) (Staphylococcus aureus [34]): 0.5; fractional inhibitory concentration index (FICI) (Klebsiella pneumoniae [35]): 0.281; FIC (Klebsiella pneumoniae [36]): 0.125
